Assay results collected from several papers.
Protocols differ between the studies behind these lines.
Target: Protein kinase C theta type (PRKCQ, Homo sapiens, UniProt Q04759)

CCCS(=O)(=O)Nc1ccc(F)c(C(=O)c2c[nH]c3ncc(-c4ccc(Cl)cc4)cc23)c1F — inhibition (enzyme activity, inhibitor; 1 µM): < 10%
CN1CC(Oc2cnc(C#N)cc2-c2ccn3nc(NC(=O)C4CC4)cc3c2)C1 — inhibition (enzyme activity, inhibitor; 1 µM): -2%
CNCc1ccccc1-c1csc([C@H](C)Nc2nc(C)nc3cc(OC)c(OC)cc23)c1 — remaining binding (cell-free assay, competition with immobilised ligand; 1 µM): 100%
CN(C)C1CCN(CC#Cc2nn(C3CCCC3)c3nc(NCc4ccccc4)ncc23)C1 (stereo not drawn) — inhibition (enzyme activity, inhibitor, FRET; 1 µM): 19%
CCCOc1ccc(OC)c(F)c1C(=O)c1ccc(C(=O)N[C@@H]2CNC[C@H]2NC(=O)c2ccc3[nH]ncc3c2)cc1 — remaining activity (enzyme activity, inhibitor; 10 µM): 22%
Cc1ccc(NC(=O)c2ccc(C)c(C(F)(F)F)c2)cc1C#Cc1nn(C2CCC(O)CC2)c2ncnc(N)c12 (stereo not drawn) — remaining signal (cell-free assay; 10 µM): 103%
CC(=O)Nc1c(C(C)=O)c(=O)n(C)c2nc(-c3ccc(Cl)cc3Cl)c(-c3ccc(Cl)cc3)cc12 — remaining binding (cell-free assay, competition with immobilised ligand; 1 µM): 100%
CC[C@H](CO)Nc1nc(NCc2ccccc2)c2ncn(C(C)C)c2n1 — remaining signal (cell-free assay; 0.5 µM): 90%
Cc1ccc(C(=O)Nc2ccc(CN3CCN(C)CC3)c(C(F)(F)F)c2)cc1C#Cc1cnc2cccnn12 — remaining activity (enzyme activity; 23.5 nM): 96%
Nc1nc(Nc2ccc(S(N)(=O)=O)cc2)nn1C(=O)c1c(F)cccc1F — remaining signal (cell-free assay; 0.5 µM): 114%
COc1cc2ncnc(Nc3ccc(Oc4ccccc4)c(C)c3C)c2cc1OC — inhibition (enzyme activity, inhibitor; 1 µM): 8%
Cc1ccc(Nc2nccc(N(C)c3ccc4c(C)n(C)nc4c3)n2)cc1S(N)(=O)=O — inhibition (enzyme activity, inhibitor; 10 µM): -3%
O=C(O)c1cc(-c2ccc(C3CCNCC3)cc2)c2ccc(-c3ccc(C(F)(F)F)cc3)cc2c1 — remaining binding (cell-free assay, competition with immobilised ligand; 1 µM): 100%
CC(C)(C)c1nc(-c2cccc(NS(=O)(=O)c3c(F)cccc3F)c2F)c(-c2ccnc(N)n2)s1 — remaining activity (enzyme activity, inhibitor, radiometric; 1 µM): 120%
Nc1cnc(N2CCc3cc(S(=O)(=O)Nc4c(F)cc(Cl)cc4F)cc(N4CCCC4=O)c32)nc1 — remaining binding (cell-free assay, competition with immobilised ligand; 1 µM): 89%
COc1cc2c(Nc3ccc(Br)cc3F)ncnc2cc1OCC1CCN(C)CC1 — remaining signal (cell-free assay; 0.5 µM): 100%
Cc1cnc(NC2CCOCC2)nc1-n1cnc(C(=O)NC(CN)c2cc(F)cc(Cl)c2)c1 (stereo not drawn) — remaining activity (enzyme activity, inhibitor, radiometric; 1 µM): 99%
COc1cc(Cl)c(C(=O)N[C@@H](CN[C@H]2CC[C@@H](N)CC2)Cc2ccc(C#N)cc2)cc1-c1ccc(CN[C@H](C)c2ccc(C)cc2)o1 — remaining activity (enzyme activity, inhibitor; 1 µM): 106%
CC(C)(O)[C@H]1CC[C@H](Nc2ccc3ncc(-c4cccc(C(F)(F)F)c4)n3n2)CC1 — remaining activity (enzyme activity, inhibitor; 1 µM): 86.1%
CNCc1ccc(-c2cc(-c3nc(-c4ccc(S(=O)(=O)C(C)C)cc4)cnc3N)on2)cc1 — inhibition (enzyme activity, inhibitor; 2 µM): 0%
CC/C(=N\NC(=O)NCc1cccc(O)c1)c1ccc(O)c(C)c1O — inhibition (enzyme activity, inhibitor; 0.1 µM): 12.2%
Cn1nc(C(F)(F)F)cc1-c1cnc(N2CCc3cc(S(=O)(=O)Nc4c(F)cc(Cl)cc4F)cc(N4CCCC4=O)c32)nc1 — remaining binding (cell-free assay, competition with immobilised ligand; 1 µM): 100%
O=C(Nc1cnn(-c2csc(C(=O)NC3COC3)c2)c1)Nc1c(F)cccc1Cl — remaining activity (enzyme activity, inhibitor; 5 µM): 94.7%
CO[C@@H](C)c1c(Nc2ccc([C@@H](N(C)C(=O)C3CCS(=O)(=O)CC3)C(F)(F)F)cc2)cnc2cc(Cl)nn12 — remaining binding (cell-free assay, competition with immobilised ligand; 1 µM): 98%
CNC(=O)c1cc(Oc2ccc(NC(=O)Nc3ccc(Cl)c(C(F)(F)F)c3)cc2)ccn1 — inhibition (enzyme activity, inhibitor; 0.3 µM): 3%
COc1ccc2c(c1)O[C@H](c1ccc(OC)c(OC)c1)C[C@@H]2NC(=O)C1(c2ccc3c(c2)OC(F)(F)O3)CC1 — remaining binding (cell-free assay, competition with immobilised ligand; 1 µM): 100%
Cn1cnc(Br)c1C1=CN(c2ncnc3[nH]cnc23)CCS1 — inhibition (enzyme activity, inhibitor, radiometric; 2 µM): 97.9%
C[C@@H]1CCN(C(=O)CC#N)C[C@@H]1N(C)c1ncnc2[nH]ccc12 — remaining signal (cell-free assay; 0.5 µM): 89%
CCC(=O)N[C@@H]1CC[C@H](C(=O)N(C)c2ccc(-c3nc4ccccc4o3)cc2)C1 — remaining binding (cell-free assay, competition with immobilised ligand; 1 µM): 76%
Cc1sc(C(=O)NC2COC2)cc1-n1cc(NC(=O)Nc2c(F)cccc2Cl)cn1 — remaining activity (enzyme activity, inhibitor; 10 µM): 96.9%
